The text below walks through data of ChEMBL document CHEMBL3272021, “Quaternary pilocarpine derivatives as potential acetylcholine antagonists. 2. Alterations in the lactone and imidazole moieties” (J Med Chem, 1976).

For data set [1], the system named is Ileum. Briefly: Inhibition of acetylcholine-induced contraction in guinea pig ileum at 0.03 ug/ml. The conditions noted are these: Cavia porcellus, read-out: INH.
The subject of data set [2] is Mus musculus. The data set is described as follows: Antidotal activity in ip dosed male mouse assessed as inhibition of tetraethylpyrophosphate-induced intoxication drug administered 5 mins prior to subcutaneously administration of 3 X LD50 of TEPP in presence of 25 mg/kg atropine sulfate. The format is functional, organism-based. Also noted: dose 25 mg/kg. The following applies: at 25 mg/kg. A digest of the protocol:
(§1)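 Male mice, 20 g body weight. Compound was dissolved in saline or propylene glycol and given ip at the maximal dose (up to 100 mg/kg) that caused no observable symptoms alongside atropine sulfate (25 mg/kg), per preliminary groups of four mice. It was co-injected with atropine 5 min before sc 3 × LD50 TEPP. Surviving mice were scored from two experiments of five animals each.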

Data set [3] concerns Ileum. Briefly: Inhibition of acetylcholine-induced contraction in guinea pig ileum at 10 ug/ml. The following applies: for inhibition at 10 µg/mL: Cavia porcellus, Ileum. The format is functional, Cavia porcellus. A digest of the protocol:
(§2)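 Terminal guinea pig ileum segment in a 5-ml organ bath of Tyrode solution at 35°, with isometric kymograph recording. Control contractions were elicited with 0.1 μg AcCh. Compound was added, and AcCh followed 1 min later without washing. The value is percent reduction of the control AcCh response, averaged over two separate assays. Concentrations are final per ml of bath fluid.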

Data set [4] concerns Mus musculus. The data set is described as follows: Antidotal activity in male mouse assessed as inhibition of tetraethylpyrophosphate-induced intoxication at 50 mg/kg, ip drug administered 5 mins prior to subcutaneously administration of 3 X LD50 of TEPP in presence of 25 mg/kg atropine sulfate. In kind it is functional, organism-based. A digest of the protocol:
as §1

For data set [5], the system named is Ileum. Briefly: Inhibition of acetylcholine-induced contraction in guinea pig ileum at 0.4 ug/ml. The conditions noted are these: Cavia porcellus. The format is functional. The method, boiled down: as §2
In data set [6] the test system is Ileum. The data set is described as follows: Toxicity in guinea pig ileum assessed as spasmogenic activity relative to 0.6 ug/ml pilocarpine. In kind it is tissue-based, Cavia porcellus. The following applies: ex_vivo. A digest of the protocol: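 Guinea pig terminal ileum in a 5-ml Tyrode bath at 35°, with isometric kymograph recording at 16× magnification. Contact time was 30 sec with a 2-min cycle. Reference contractions used pilocarpine (0.6 μg). Compounds were applied at several concentrations, and potency relative to pilocarpine was calculated from contraction heights.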

Data set [7] relates to Ileum. Briefly: Toxicity in guinea pig ileum assessed as spasmogenic activity treated 1 min after addition of 10 ng/ml muscarinic acetylcholine receptor antagonist atropine sulphate. In kind it is tissue-based, Cavia porcellus.
Data set [8] concerns Ileum. Briefly: Inhibition of acetylcholine-induced contraction in guinea pig ileum at 0.1 ug/ml. The format is functional. The conditions noted are these: Cavia porcellus. The method, boiled down:
as §2

Data set [9] relates to Mus musculus. Briefly: Antidotal activity in male mouse assessed as inhibition of tetraethylpyrophosphate-induced intoxication at 100 mg/kg, ip drug administered 5 mins prior to subcutaneously administration of 3 X LD50 of TEPP in presence of 25 mg/kg atropine sulfate. In kind it is functional, organism-based. The method, boiled down: as §1
Data set [10] relates to Ileum. Briefly: Inhibition of acetylcholine-induced contraction in guinea pig ileum at 2 ug/ml. In kind it is functional. The following applies: Cavia porcellus. A digest of the protocol: as §2
Data set [11] relates to Ileum. Briefly: Toxicity in guinea pig ileum assessed as spasmogenic activity at 0.6 ug/ml. The format is tissue-based, Cavia porcellus.
The subject of data set [12] is Ileum. The data set is described as follows: Inhibition of acetylcholine-induced contraction in guinea pig ileum at 1 ug/ml. In kind it is functional. The conditions noted are these: Cavia porcellus. The method, boiled down: as §2
Data set [13] relates to Mus musculus. The data set is described as follows: Antidotal activity in male mouse assessed as inhibition of tetraethylpyrophosphate-induced intoxication at 25 mg/kg, ip drug administered 5 mins prior to subcutaneously administration of 3 X LD50 of TEPP in presence of 25 mg/kg atropine sulfate. The format is functional, organism-based. A digest of the protocol:
as §1

SMILES strings stand for the structures. Structures can show the parent of a compound that is named as a salt. Active and inactive are the calls of the source. The calls are words filed in the database; no cut-off is given here.

As to `CN1[C@@H]2CC[C@H]1C[C@@H](OC(=O)C(CO)c1ccccc1)C2` (stereo not given in full) [ATROPINE SULFATE], the inhibition at 0.03 µg/mL in the data set with Ileum [1] turned out to be 100%. In the data set on Mus musculus [2], the inhibition result was “inactive”.
In the case of `CCC1C(=O)OCC1Cc1c[n+](C/C(=N\O)c2ccccc2)cn1C` (stereo not given), the inhibition at 10 µg/mL in the data set on Ileum [3] was found to be 30%. The inhibition entry with Mus musculus [4] was “Active”.
`CCC1C(=O)OCC1Cc1c[n+](CCCOC(C)=O)cn1C.[Br-]` (stereo not given) had an inhibition at 0.4 µg/mL in the data set on Ileum [5] of 0%. Besides, in the data set on Ileum [6], the “fold change (FC)” value worked out at 0.05. The Activity result in the data set with Ileum [7] is “Non-toxic”.
As to `CCC1C(=O)OCC1Cc1c[n+](C/C(=N\O)c2ccc(-c3ccccc3)cc2)cn1C` (stereo not given) [listing 1 of 2 here], the inhibition at 10 µg/mL with Ileum [3] came out at 100%.
Turning to `CCC1C(=O)OCC1Cc1c[n+](CCOC(C)=O)cn1C.[Br-]` (stereo not given), in the data set with Ileum [8], the inhibition at 0.1 µg/mL came out at 0%. In the data set with Mus musculus [9], the inhibition entry is “inactive”. In the data set with Ileum [6], the “fold change (FC)” value is given as 0.1. The Activity result with Ileum [7] was “Non-toxic”.
Regarding `CCC(C(=O)NO)C(CO)Cc1c[n+](C/C(=N\O)c2ccc(-c3ccccc3)cc2)cn1C` (stereo not given), in the data set on Ileum [3], the inhibition at 10 µg/mL is 53%.
`CCC1C(=O)OCC1Cc1c[n+](C/C(=N/O)c2ccc([N+](=O)[O-])cc2)cn1C` (stereo not given): in the data set with Ileum [3], the inhibition at 10 µg/mL came out at 90%. Moreover, the inhibition entry in the data set on Mus musculus [2] was “inactive”.
Consider `CCC1C(=O)OCC1Cc1c[n+](C/C(=N\O)c2ccc(-c3ccccc3)cc2)cn1C` (stereo not given) [listing 2 of 2 here], for which the inhibition entry with Mus musculus [2] was “inactive”.
`CCC(C(=O)NO)C(CO)Cc1c[n+](Cc2ccc(Br)cc2)cn1C` (stereo not given) had an inhibition at 10 µg/mL with Ileum [3] of 95%. In the data set on Mus musculus [9], the inhibition entry is “Active”.
Turning to `CCC1C(=O)OCC1Cc1c[n+](C/C(=N\O)c2ccc(Br)cc2)cn1C.[Br-]` (stereo not given), in the data set on Ileum [3], the “inhibition (INH)” value was 100%.
In the data set with Ileum [3], `CCC(C(=O)NO)C(CO)Cc1c[n+](CC)cn1C` (stereo not given) registered an inhibition at 10 µg/mL of 55%.
Still for that read-out and setting: the value for `CCC(C(=O)NO)C(CO)Cc1c[n+](C/C(=N\O)c2ccc(Br)cc2)cn1C` (stereo not given) was 55%.
`CCC1C(=O)OCC1Cc1c[n+](CC(=O)c2ccc(Br)cc2)cn1C` (stereo not given) showed an inhibition at 10 µg/mL in the data set with Ileum [3] of 90%. For the same molecule, in the data set with Mus musculus [9], the inhibition result is “inactive”.
For the molecule `CCC(C(=O)NO)C(CO)Cc1c[n+](C/C(=N\O)c2ccc([N+](=O)[O-])cc2)cn1C.[Br-]` (stereo not given), the inhibition at 2 µg/mL with Ileum [10] was 0%. In addition, in the data set on Ileum [6], the “fold change (FC)” value amounted to 0.01. For the same molecule, the Activity entry in the data set on Ileum [7] is listed as “Non-toxic”.
The molecule `CCC(C(=O)NO)C(CO)Cc1c[n+](CC(=O)c2ccc([N+](=O)[O-])cc2)cn1C.[Br-]` (stereo not given) returned an inhibition at 0.1 µg/mL with Ileum [8] of 0%. In addition, the inhibition entry in the data set with Mus musculus [2] is “inactive”. Besides, the “fold change (FC)” value in the data set on Ileum [6] came to 0.1. The Activity entry in the data set on Ileum [7] is recorded as “Non-toxic”.
For `CCC1C(=O)OCC1Cc1c[n+](CCO)cn1C.[Br-]` (stereo not given), in that order: 0%, “inactive”, 0.1 and “Non-toxic”.
Regarding `CCC(C(=O)NO)C(CO)Cc1c[n+](CC(=O)c2ccc(Br)cc2)cn1C` (stereo not given), in the data set on Ileum [3], the inhibition at 10 µg/mL was determined as 80%. The inhibition result in the data set with Mus musculus [2] was “inactive”.
The molecule `CCC(C(=O)NO)C(CO)Cc1c[n+](Cc2ccc(Cl)c(Cl)c2)cn1C` (stereo not given) returned an inhibition at 10 µg/mL in the data set with Ileum [3] of 25%. Also, the inhibition entry in the data set on Mus musculus [9] is “Active”.
`CC[C@@H]1C(=O)OC[C@@H]1Cc1cncn1C` [PILOCARPINE]: in the data set with Ileum [11], the Activity entry was “Toxic”.
For `CCC1C(=O)OCC1Cc1c[n+](CC(=O)c2ccc([N+](=O)[O-])cc2)cn1C.[Br-]` (stereo not given), in the data set with Ileum [12], the inhibition at 1 µg/mL was 0%. In addition, the inhibition entry with Mus musculus [2] was “inactive”. For the same molecule, the “fold change (FC)” value with Ileum [6] worked out at 0.01.
In the case of `CC[C@H]1C(=O)OC[C@@H]1Cc1cncn1C`, the “fold change (FC)” value with Ileum [6] amounted to 0.02. Moreover, the Activity result in the data set on Ileum [7] is “Non-toxic”.
Consider `CCC(C(=O)NO)C(CO)Cc1c[n+](Cc2ccc(C)cc2)cn1C` (stereo not given), for which the inhibition at 10 µg/mL with Ileum [3] was found to be 55%. Further, in the data set on Mus musculus [9], the inhibition entry was “Active”.
With `CCC1C(=O)OCC1Cc1c[n+](CCCO)cn1C.[Br-]` (stereo not given), the inhibition at 0.4 µg/mL with Ileum [5] was found to be 0%. Besides, the “fold change (FC)” value in the data set with Ileum [6] is given as 0.05. The Activity result with Ileum [7] is “Non-toxic”.
Turning to `CCC1C(=O)OCC1Cc1c[n+](C/C(=N\O)c2ccc(Br)cc2)cn1C` (stereo not given), the inhibition entry in the data set with Mus musculus [2] was “inactive”. Besides, in the data set on Mus musculus [13], the inhibition entry was “Active”.
With `CCC1C(=O)OCC1Cc1c[n+](C/C(=N\O)c2ccc(Br)cc2)cn1C.[Cl-]` (stereo not given), the “inhibition (INH)” value in the data set with Ileum [3] came to 50%.
The same measure, in the same setting: the value for `CCC1C(=O)OCC1Cc1c[n+](C/C(=N\O)c2ccc(-c3ccccc3)cc2)cn1C.[Cl-]` (stereo not given) was 80%.
In the data set with Ileum [3], `CCC1C(=O)OCC1Cc1c[n+](CC(=O)c2ccc(-c3ccccc3)cc2)cn1C` (stereo not given) came in with an inhibition at 10 µg/mL of 100%. For the same molecule, in the data set with Mus musculus [2], the inhibition result is “inactive”.
